Measurements reported in ChEMBL document CHEMBL1151452, “Novel trypanocidal analogs of 5'-(methylthio)-adenosine” (Antimicrob Agents Chemother, 2008).
The source made the active and inactive calls. The calls are words filed in the database; no cut-off is given here.

Experiments:
[1] = system: Trypanosoma brucei brucei; assay: Activity at bloodstream Trypanosoma brucei brucei 5'-deoxy-5'-(methylthio)-adenosine phosphorylase by spectrophotometry in presence of 50 mM PO4- relative to control; conditions: LAB 110 EATRO
Method in brief: (§1)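 Enzyme was a cell-free extract of bloodstream trypanosomes harvested from rats. It was prepared by freeze-thawing three times in dry ice-methanol, spinning at 5,000 × g for 10 min, and dialysing 1 h (0.05 M Tris-HCl, 0.1 mM EDTA, 1 mM 2-mercaptoethanol, pH 7.4) to remove phosphate. The mix held 0 or 50 mM potassium phosphate pH 7.4, xanthine oxidase and 25–500 μM substrate. Adenine-derived 2,8-dihydroxyadenine was read at 305 nm over 1 h at 37°C. Activity is expressed relative to MTA.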

[2] = system: Trypanosoma brucei brucei; assay: Antitrypanosomal activity against bloodstream form of Trypanosoma brucei brucei LAB 110 EATRO after 48 hrs by Z1 zoulter counter; format: functional, organism-based; conditions: for IC50: Trypanosoma brucei, LAB 110 EATRO, 48 h
Method in brief: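 Bloodstream forms were grown axenically in HMI-18 (IMDM with 1 μM hypoxanthine and 20% horse serum). Compounds were dissolved in water or DMSO, with final DMSO ≤0.3%. […] Parasites were counted by Coulter counter.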

[3] = system: Trypanosoma brucei brucei; assay: Activity at bloodstream Trypanosoma brucei brucei 5'-deoxy-5'-(methylthio)-adenosine phosphorylase by spectrophotometry relative to control; set-up: concentration or dose not given beside the values; conditions: LAB 110 EATRO; method in brief: as §1
Mus musculus = organism: Mus musculus; assay: Activity at mouse liver 5'-deoxy-5'-(methylthio)-adenosine phosphorylase; set-up: concentration or dose not given beside the values
[4] = system: Trypanosoma brucei rhodesiense; assay: Growth stimulation of pentamidine and melarsoprol-resistant bloodstream form of Trypanosoma brucei rhodesiense isolate KETRI 243 at 100 uM after 48 hrs by Z1 zoulter counter
[5] = system: Trypanosoma brucei brucei; assay: Growth stimulation of diamidine and melarsoprol-resistant bloodstream form of Trypanosoma brucei brucei isolate KETRI 243-As10-3 at 100 uM after 48 hrs by Z1 zoulter counter; format: functional, organism-based

SMILES	Activity [1] [%]	IC50 [2] [µM]	Activity [3] [%]	further results
Cc1ncnc2c1ncn2[C@@H]1O[C@H](CSCCO)[C@@H](O)[C@H]1O	2	24.5	25	
CC(=O)OCCSC[C@H]1O[C@@H](n2cnc(C(N)=O)n2)[C@H](OC(C)=O)[C@@H]1OC(C)=O		26.5		
Nc1ncnc2c1ncn2[C@@H]1O[C@H](CSCCF)[C@@H](O)[C@H]1O	75.3	0.2	29.3	Activity (Mus musculus): 64%
CC(=O)OCCSC[C@H]1O[C@@H](n2cnc3c(N)nc(F)nc32)[C@H](OC(C)=O)[C@@H]1OC(C)=O		2.75		
NCCSC[C@H]1O[C@@H](n2cnc3c(N)ncnc32)[C@H](O)[C@@H]1O		> 100		Activity [4]: Active
CC(=O)OCCSC[C@H]1O[C@@H](n2ccc3c(N)ncnc32)[C@H](OC(C)=O)[C@@H]1OC(C)=O		0.145		
CC(=O)OCCSC[C@H]1O[C@@H](n2cnc3c(N)ncnc32)C[C@@H]1OC(C)=O		22		
Nc1ncnc2c1ncn2[C@@H]1O[C@H](CSCCO)[C@@H](O)[C@H]1O	96	0.54	100	
OCCSC[C@H]1O[C@@H](n2cnc3c(F)ncnc32)[C@H](O)[C@@H]1O	42	> 100	60	
Nc1ncnc2c1ccn2[C@@H]1O[C@H](CSCCO)[C@@H](O)[C@H]1O	0	0.042	0	
Nc1nc(F)nc2c1ncn2[C@@H]1O[C@H](CSCCO)[C@@H](O)[C@H]1O	148	1.9	106	
CC(=O)OCCSC[C@H]1O[C@@H](n2cnc3c(C)ncnc32)[C@H](OC(C)=O)[C@@H]1OC(C)=O		9.3		
CCCSC[C@H]1O[C@@H](n2cnc3c(N)ncnc32)[C@H](O)[C@@H]1O	57.5	46	26	Activity (Mus musculus): 100%
CC(=O)OCCSC[C@H]1O[C@@H](n2cnc3c(N)ncnc32)[C@H](OC(C)=O)[C@@H]1OC(C)=O		0.32		
CSC[C@H]1O[C@@H](n2ccc3c(NC(C)=O)ncnc32)[C@H](OC(C)=O)[C@@H]1OC(C)=O		46		
CC(=O)OCCSC[C@H]1O[C@@H](n2cnc3c2ncn2ccnc32)[C@H](OC(C)=O)[C@@H]1OC(C)=O		35		
CSC[C@H]1O[C@@H](n2ccc3c(N)ncnc32)[C@H](O)[C@@H]1O	0	67	0	
CNC[C@H]1O[C@@H](n2cnc3c(N)ncnc32)[C@H](O)[C@@H]1O	4	> 100	0	
CC(=O)OCCSC[C@H]1O[C@@H](n2cnc3c(N)nc(N)nc32)[C@H](OC(C)=O)[C@@H]1OC(C)=O		12.5		
CC(=O)OCCSC[C@H]1O[C@@H](n2cnc3c(F)ncnc32)[C@H](OC(C)=O)[C@@H]1OC(C)=O		> 100		
Nc1ncnc2c1nnn2[C@@H]1O[C@H](CSCCO)[C@@H](O)[C@H]1O		7		
CC(=O)OCCSC[C@@H]1C[C@@H](OC(C)=O)[C@H](n2cnc3c(N)ncnc32)O1		0.64		

SMILES	Activity [1] [%]	IC50 [2] [µM]	Activity [3] [%]	further results
Nc1ncnc2c1ncn2[C@@H]1O[C@H](CSCCCF)[C@@H](O)[C@H]1O	47.5	120	31.3	Activity (Mus musculus): 64%
Nc1ncnc2c1ncn2[C@@H]1O[C@H](CSCCCO)[C@@H](O)[C@H]1O	72.5	170	27.4	
OCCSC[C@H]1O[C@@H](n2cnc3c2ncn2ccnc32)[C@H](O)[C@@H]1O	56	> 100	62	
Nc1nc(N)c2ncn([C@@H]3O[C@H](CSCCO)[C@@H](O)[C@H]3O)c2n1	29	3.9	18	
CC(=O)OCCSC[C@H]1O[C@@H](n2cnc3cncnc32)[C@H](OC(C)=O)[C@@H]1OC(C)=O		3.65		
Nc1ncnc2c1ncn2C[C@@H](O)CSCCO		> 100		
Nc1ncnc2c1ncn2C[C@H](O)CSCCO		60		
Nc1ncnc2c([C@@H]3N[C@H](CSCCO)[C@@H](O)[C@H]3O)c[nH]c12		> 10		
COC(=O)CSC[C@H]1O[C@@H](n2cnc3c(N)ncnc32)[C@H](O)[C@@H]1O	84	130	34	
OCCSC[C@H]1O[C@@H](n2cnc3cncnc32)[C@H](O)[C@@H]1O	11	34	4	
Nc1ncnc2c1ncn2COCCSCCO	56	64	78	
Nc1ncnc2c1ncn2[C@H]1CC[C@@H](CSCCO)O1	17	100	18	
NC(=O)c1ncn([C@@H]2O[C@H](CSCCO)[C@@H](O)[C@H]2O)n1	61		70	inhibition (INH) [2]: 9%; Activity [4]: Active
CSC[C@H]1O[C@@H](n2cnc3c(N)ncnc32)[C@H](O)[C@@H]1O [METHYLTHIOADENOSINE]	100	100	100	Activity (Mus musculus): 100%
NCCCSC[C@H]1O[C@@H](n2cnc3c(N)ncnc32)[C@H](O)[C@@H]1O	46	> 100	60	
CCSC[C@H]1O[C@@H](n2cnc3c(N)ncnc32)[C@H](O)[C@@H]1O	76.2		26.9	Activity (Mus musculus): 100%
OCCSC[C@H]1O[C@@H](n2cnc3c(O)ncnc32)[C@H](O)[C@@H]1O	0	> 100	0	
Nc1ncnc2c1ncn2[C@H]1C[C@H](O)[C@@H](CSCCO)O1	100	> 100	81	Activity [5]: Active
CC(=O)O[C@@H]1[C@H](OC(C)=O)[C@@H](CSCCF)O[C@H]1n1cnc2c(N)ncnc21		0.83		
CC(=O)OCCSC[C@H](COC(C)=O)O[C@H](COC(C)=O)n1cnc2c(N)ncnc21		5.3		
Nc1ncnc2c1ncn2[C@@H]1O[C@H](CSCCO)C[C@H]1O	39.4	12.5	37.8	
Nc1ncnc2c1ncn2[C@@H](CO)O[C@@H](CO)CSCCO	44	14	0	
